These results are taken from ChEMBL document CHEMBL1275541, “A plasmid-borne blaOXA-58 gene confers imipenem resistance to Acinetobacter baumannii isolates from a Lebanese hospital” (2008).

≈ marks a conversion by molar mass, not a printed value. Calls of active or inactive are those of the source. No cut-off for these calls is given here.

Test [1] relates to Acinetobacter baumannii. In words: Antibacterial activity against Acinetobacter baumannii PFGE type A isolate by microdilution method. Type of test: functional. The essentials:
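MIC by broth microdilution following CLSI M7-A6; susceptibility interpreted with CLSI breakpoints.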
Background: Dilution methods test growth across graded concentrations, often in twofold steps.

Test [2] deals with Acinetobacter baumannii. The experiment in a line: Antibacterial activity against Acinetobacter baumannii PFGE type A isolate by Etest MBL strip method in presence of EDTA. Type of test: functional. The essentials: (§1)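 Imipenem MIC and MBL activity were read with Etest MBL strips on all PFGE type A isolates. A. baumannii AC-54/97, an IMP-2 MBL producer, was the MBL-positive reference strain.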

The subject of test [3] is Acinetobacter baumannii. In words: Antibacterial activity against Acinetobacter baumannii PFGE type A isolate assessed as reduction of MIC by microdilution method in presence of 200 mM NaCl. Type of test: functional. The procedure, abridged: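 Broth microdilution MIC per CLSI M7-A6 with CLSI breakpoints. Carbapenem MICs compared with and without 200 mM NaCl to gauge the oxacillinase contribution. blaOXA-58-carrying PFGE type 1 isolates served as CHDL-positive reference and a blaOXA-58-negative PFGE type 2 isolate as CHDL-negative reference.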

For test [4], the system named is Acinetobacter baumannii. The experiment in a line: Ratio of MIC for imipenem-susceptible Acinetobacter baumannii Ab F PFGE type B transconjugant to MIC for imipenem-susceptible Acinetobacter baumannii Ab F PFGE type B transconjugant in presence of 200 nM NaCl. Type of test: functional. Conditions: in the assay text read “200 mM NaCl” for “200 nM NaCl”. The essentials:
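Carbapenem MICs measured by liquid microdilution with and without 200 mM NaCl, to gauge the oxacillinase contribution. Controls were blaOXA-58-carrying PFGE type 1 isolates (CHDL-positive) and a blaOXA-58-negative PFGE type 2 isolate (CHDL-negative). Transconjugants came from filter mating into recipient Ab F and were selected on brain heart infusion agar with imipenem 16 mg/liter plus trimethoprim-sulfamethoxazole 250 mg/liter.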

Test [5] concerns Acinetobacter baumannii. The experiment in a line: Antibacterial activity against Acinetobacter baumannii PFGE type A isolate by Etest MBL strip method. Type of test: functional. The procedure, abridged: as §1
The subject of test [6] is Acinetobacter baumannii. In words: Antibacterial activity against imipenem-susceptible Acinetobacter baumannii Ab F PFGE type B transconjugant by microdilution method. Type of test: functional. The essentials:
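Transconjugants came from filter mating of imipenem-resistant donors Ab 1 or Ab 8 (PFGE type A) with recipient Ab F (PFGE type B). They were selected on brain heart infusion agar with imipenem 16 mg/liter plus trimethoprim-sulfamethoxazole 250 mg/liter. MICs were then read by microdilution per CLSI M7-A6.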

Test [7] deals with Acinetobacter baumannii. The experiment in a line: Antibacterial activity against Acinetobacter baumannii PFGE type A isolate assessed as reduction of MIC by microdilution method in presence of 200 mg/liter cloxacillin. Type of test: functional, organism-based. The essentials: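 AmpC contribution was probed by liquid microdilution per CLSI M7-A6. Carbapenem MICs were read with and without 200 mg/liter cloxacillin.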

The subject of test [8] is Acinetobacter baumannii. The experiment in a line: Antibacterial activity against Acinetobacter baumannii PFGE type A isolate by microdilution method in presence of Sulbactam. Type of test: functional.
Test [9] relates to Acinetobacter baumannii. In words: Antibacterial activity against Acinetobacter baumannii PFGE type A isolate by microdilution method in presence of Tazobactam. Type of test: functional.

In the case of COLISTIN, in the test with Acinetobacter baumannii [1], the MIC50 (commonly the lowest concentration that inhibits either 50% of growth or 50% of the strains tested, depending on the study) is 2 µg/mL; the MIC90 (usually an inhibitory concentration at the 90% level, which refers to growth in some studies and to a panel of isolates in others) turned out to be 4 µg/mL.
The matching figures for GENTAMICIN: 125 µg/mL and 250 µg/mL.
In the test with Acinetobacter baumannii [1], `C[C@@H](O)[C@H]1C(=O)N2C(C(=O)O)=C(S[C@@H]3CN[C@H](C(=O)N(C)C)C3)[C@H](C)[C@H]12` [MEROPENEM] registered an MIC50 of 8 µg/mL (≈ 20.9 µM) and an MIC90 of 8 µg/mL (≈ 20.9 µM).
Take `C[C@@H](O)[C@H]1C(=O)N2C(C(=O)O)=C(SCCNC=N)C[C@H]12` [IMIPENEM ANHYDROUS]: the MIC (as a rule, the lowest concentration that inhibits growth of the organism) was 4 µg/mL in the test with Acinetobacter baumannii [2], 2 µg/mL in the test on Acinetobacter baumannii [3], 8 µg/mL (≈ 26.7 µM) in the test on Acinetobacter baumannii [5] and 16 µg/mL (≈ 53.4 µM) in the test with Acinetobacter baumannii [6]. In addition, the Ratio in the test on Acinetobacter baumannii [4] was found to be 8. Moreover, the MIC50 in the test on Acinetobacter baumannii [1] was found to be 16 µg/mL (≈ 53.4 µM). Besides, the MIC90 against Acinetobacter baumannii [1] came out at 16 µg/mL (≈ 53.4 µM). Moreover, the result with Acinetobacter baumannii [7] was inactive.
In the test with Acinetobacter baumannii [1], `O=C(O)c1cn(C2CC2)c2cc(N3CCNCC3)c(F)cc2c1=O` [CIPROFLOXACIN] came in with an MIC50 of 64 µg/mL (≈ 193 µM) and an MIC90 of 250 µg/mL (≈ 754 µM).
`NCC[C@H](O)C(=O)N[C@@H]1C[C@H](N)[C@@H](O[C@H]2O[C@H](CN)[C@@H](O)[C@H](O)[C@H]2O)[C@H](O)[C@H]1O[C@H]1O[C@H](CO)[C@@H](O)[C@H](N)[C@H]1O` [AMIKACIN]: in the test on Acinetobacter baumannii [1], the MIC was found to be 64 µg/mL (≈ 109 µM), the MIC50 came to 64 µg/mL (≈ 109 µM) and the MIC90 was 125 µg/mL (≈ 213 µM).
`CC(C)(O/N=C(\C(=O)N[C@@H]1C(=O)N2C(C(=O)[O-])=C(C[n+]3ccccc3)CS[C@H]12)c1csc(N)n1)C(=O)O` [CEFTAZIDIME]: the outcome in the test on Acinetobacter baumannii [3] was inactive. In the test with Acinetobacter baumannii [1], this compound gave an MIC50 of 250 µg/mL (≈ 457 µM) and an MIC90 of 250 µg/mL (≈ 457 µM). The result in the test on Acinetobacter baumannii [7] was inactive.
Turning to `CC1(C)S[C@@H]2[C@H](NC(=O)[C@H](N)c3ccccc3)C(=O)N2[C@H]1C(=O)O` [AMPICILLIN], in the test on Acinetobacter baumannii [8], the minimal inhibitory concentration (MIC) was determined as 8 µg/mL, the MIC50 came to 8 µg/mL and the MIC90 amounted to 16 µg/mL.
With `CCN1CCN(C(=O)N[C@@H](C(=O)N[C@@H]2C(=O)N3[C@@H]2SC(C)(C)[C@@H]3C(=O)O)c2ccccc2)C(=O)C1=O` [PIPERACILLIN], in the test with Acinetobacter baumannii [9], the MIC is 125 µg/mL, the MIC50 was determined as 125 µg/mL and the MIC90 turned out to be 250 µg/mL.
In the test on Acinetobacter baumannii [1], `CO/N=C(\C(=O)N[C@@H]1C(=O)N2C(C(=O)[O-])=C(C[N+]3(C)CCCC3)CS[C@H]12)c1csc(N)n1` [CEFEPIME] gave an MIC of 16 µg/mL (≈ 33.3 µM), an MIC50 of 16 µg/mL (≈ 33.3 µM) and an MIC90 of 32 µg/mL (≈ 66.6 µM).
